# In ChEMBL document CHEMBL3286169, “Development of inhibitors of heterotrimeric Gαi subunits” (Bioorg Med Chem, 2014):
# The source made the active and inactive calls. No cut-off for these calls is given here. Peptide text beside a SMILES is read from it.
# Experiments:
# [1] = target: T1, Guanine nucleotide-binding protein G(q) subunit alpha (Homo sapiens) (UniProt P50148); assay: Binding affinity to Galphaq (unknown origin) expressed in baculovirus-infected insect Hi5 cells assessed as inhibition of BODIPY FL GTPgammaS binding by measuring fluorescence reduction at 30 to 300 uM preincubated for 30 mins followed by BODIPY FL GTPgammaS addition measured for 60 mins by real time nucleotide exchange assay relative to vehicle-treated control; conditions: BTI-TN-5B1-4
# T1 sequence (whole entry): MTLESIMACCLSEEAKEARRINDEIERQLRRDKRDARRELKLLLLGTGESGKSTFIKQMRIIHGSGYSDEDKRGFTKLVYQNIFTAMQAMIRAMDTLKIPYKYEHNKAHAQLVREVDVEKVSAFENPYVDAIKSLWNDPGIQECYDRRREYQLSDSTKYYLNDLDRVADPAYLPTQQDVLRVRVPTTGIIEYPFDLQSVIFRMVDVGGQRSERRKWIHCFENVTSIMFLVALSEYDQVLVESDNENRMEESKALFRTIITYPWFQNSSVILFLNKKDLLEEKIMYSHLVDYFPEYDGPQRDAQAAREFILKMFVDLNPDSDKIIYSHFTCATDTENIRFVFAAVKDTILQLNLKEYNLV
# How it was run: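 Gαq was partially purified from baculovirus-infected Hi5 insect cells (5 × MOI, 48 h). 600 nM protein was preincubated 30 min with compound (DMSO ≤1% v/v final) in 10 mM HEPES, 100 mM NaCl, 5 mM MgCl2, 0.1 mM EDTA, pH 7.4. Exchange was started with 250 nM BODIPY FL GTPγS. Endpoint at 60 min vs vehicle; triplicates, three experiments.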
# HEK293 = assay: Cytotoxicity against HEK293 GloSensor cells transfected with Galphai1 coupled with alpha-2 adrenoceptor assessed as effect on cell viability at 10 uM; type: cell-based; conditions: human, hek293, 10 µM
# [2] = target: Guanine nucleotide-binding protein G(i) subunit alpha-1 (Homo sapiens) (UniProt P63096); assay: Binding affinity to human Galphai1 expressed in Escherichia coli BL21 assessed as inhibition of [35S]GTPgammaS binding preincubated for 20 mins followed by [35S]GTPgammaS addition measured for 30 mins by liquid scintillation counting analysis; type: functional
# Chain of Guanine nucleotide-binding protein G(i) subunit alpha-1 (Homo sapiens) (P63096 whole entry): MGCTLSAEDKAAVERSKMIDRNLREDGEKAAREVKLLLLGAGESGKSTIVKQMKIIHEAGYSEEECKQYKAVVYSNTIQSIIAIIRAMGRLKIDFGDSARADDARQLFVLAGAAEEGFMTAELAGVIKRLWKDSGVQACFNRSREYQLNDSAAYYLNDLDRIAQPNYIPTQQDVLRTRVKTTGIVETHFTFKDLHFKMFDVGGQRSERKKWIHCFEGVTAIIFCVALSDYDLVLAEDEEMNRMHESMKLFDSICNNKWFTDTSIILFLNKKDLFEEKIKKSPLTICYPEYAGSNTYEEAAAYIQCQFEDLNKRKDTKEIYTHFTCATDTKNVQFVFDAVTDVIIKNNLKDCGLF
# How it was run: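 Human Gαi1 was expressed from pPAL7 (Profinity eXact construct) in E. coli BL21 and affinity purified. 100 nM Gαi1 was preincubated 20 min at 24 °C with peptide, then 0.5 μM [35S]GTPγS was added for 30 min at 24 °C, in duplicate. Filtration on nitrocellulose was followed by washes in cold Tris/MgCl2/EDTA buffer pH 7.4 and scintillation counting. Nonspecific binding was taken with 100 μM GTPγS; results are percent of specific binding without peptide.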
compound,measurement,setting,value
CCC[C@H]1C[C@](C)(C(=O)CNc2ccccn2)OC1=O,inhibition,[1],< 10%
CCc1ccc2c(C)nc(NC3=NC(C)(C)CC(C)=N3)nc2c1,Activity,HEK293,Non-toxic
same,inhibition,[1],50%
SC1=C2CCCCC2=[N+](C[C@@H]2CCCO2)[C@@H](c2ccccc2)N1,inhibition,[1],< 10%
Cc1cccc(N[C@@]2(C(F)(F)F)NC(c3ccccc3)=NC2=O)n1,inhibition,[1],25%
CC(=O)C1=C(C)NC(C(C#N)C#N)=C(C#N)[C@H]1c1ccccc1,inhibition,[1],40%
Cc1nc(NC(=O)NCCC2=CSC3=NCCCN23)nn1C,inhibition,[1],27%
C/C(=N\c1ccc(O)cc1)c1sc2ccccc2c1O,inhibition,[1],< 10%
CC(=O)/C(=C(\C)O)[C@@H]1c2ccccc2O[C@H](C(F)(F)F)[C@@H]1[N+](=O)[O-],inhibition,[1],35%
C1=C(/N=C/c2ccccc2)[N+](Cc2ccccc2)=CCO1,inhibition,[1],< 10%
CSCC[C@H](NC(=O)[C@H](CCCNC(=N)N)NC(=O)[C@H](CCCCN)NC(=O)[C@H](CO)NC(=O)[C@H](CCC(N)=O)NC(=O)[C@H](CO)NC(=O)[C@H](CCCCN)NC(=O)[C@H](C)NC(=O)[C@H](CC(C)C)NC(=O)[C@H](CC(C)C)NC(=O)[C@H](CC(=O)O)NC(=O)[C@H](Cc1ccccc1)NC(=O)[C@H](Cc1ccccc1)NC(=O)[C@H](CC(=O)O)NC(=O)[C@H](CCC(=O)O)NC(=O)[C@H](CCC(=O)O)NC(=O)CNC(=O)[C@H](CCSC)NC(=O)[C@@H](N)[C@@H](C)O)C(=O)N[C@@H](CC(=O)O)C(=O)N[C@@H](CC(=O)O)C(=O)N[C@@H](CCC(N)=O)C(=O)N[C@@H](CCCNC(=N)N)C(=O)N[C@H](C(=O)N[C@@H](CC(=O)O)C(=O)N[C@@H](CC(C)C)C(=O)N[C@@H](C)C(=O)N[C@@H](CCCCN)C(N)=O)C(C)C (H-TMGEEDFFDLLAKSQSKRMDDQRVDLAK-NH2),inhibition,[2],Active
CC1=CC(C)(C)NC(Nc2nc(-c3ccccc3)c3ccccc3n2)=N1,Activity,HEK293,Toxic
same,inhibition,[1],< 10%
O=[N+]([O-])[C-](/C=N/C1CCCCC1)/C=N/C1CCCCC1,Activity,HEK293,Non-toxic
same,inhibition,[1],32%
